In ChEMBL document CHEMBL1145581, “Design and synthesis of tetrahydroisoquinoline derivatives as potential multidrug resistance reversal agents in cancer” (Bioorg Med Chem Lett, 2008):
Active and inactive are the calls of the source. The calls are words filed in the database; no cut-off is given here.

Assays:
[1] = target: T1, ATP-dependent translocase ABCB1 (Rattus norvegicus, UniProt P43245); assay: Inhibition of Pgp-mediated multidrug resistance activity in rat RBMEC cells assessed as Rh123 accumulation at 1 umol/L after 90 mins; assay type: cell-based; details: 1.5 h, 1 µM
Summary of the method: (§1)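 Primary rat brain microvascular endothelial cells were grown in DF with 20% FCS to a 90% confluent monolayer. They were preincubated 30 min in serum-free DF. Compound (1, 3, 10 µM final) and Rh123 5 µM final were then added for 90 min, with cells collected at different times. Washed cells were lysed with Triton X-100 and fluorescence read at 488/535 nm. Values were normalized to Coomassie protein. Duplicate, ≥3 experiments.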

P-gp (ABCB1) [2] = target: T2, P-gp (ABCB1) (Homo sapiens, UniProt P08183); assay: Inhibition of Pgp-mediated multidrug resistance activity in human MCF7/ADM cells assessed as Rh123 accumulation at 1 umol/L after 30 mins; assay type: cell-based; details: probe Rh123
Summary of the method: (§2)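 MCF-7/ADM cells were maintained with ADM 1 µM and seeded at 4 × 10⁴/ml. They were preincubated 30 min in serum-free RPMI 1640, then given compound (1, 3, 10 µM final) for 30 min. Rh123 10 µM final was added for a further 60 min at 37 °C. After PBS washes and Triton X-100 lysis, intracellular fluorescence was read at ex 488/em 535 nm. Triplicate. Inhibitory ratio = (treated − control)/control × 100, background-corrected.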

K562/A02 = assay: Decrease in membrane lipid fluidity in human K562/A02 cells at 10 umol/L; assay type: functional, cell-based
Summary of the method: (§3)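 K562 and K562/A02 cells were grown in RPMI 1640 with 10% FCS and seeded at 1 × 10⁵/ml. They were exposed to 1, 3 or 10 µM compound (final) for 24 h, then washed and labelled with 2 µM DPH for 30 min. After washing, cells were held 10 min at 25 °C. Fluorescence polarization P was read at ex 357.6/em 428.7 nm, with P inversely related to membrane fluidity. Duplicate, ≥3 experiments.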

K562 = assay: Effect on membrane lipid fluidity in human K562 cells; assay type: functional, cell-based; summary of the method: as §3
Rattus norvegicus [3] = assay: Toxicity in Sprague-Dawley rat assessed as ventricular sustained tachycardia by measuring aconitine nitrate level at 2 mg.kg, iv by […]; assay type: organism-based, Cardiac ventricle; details: in vivo
Summary of the method: (§4)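 SD rats were anesthetized with urethane 1.2 g/kg ip, and compound in normal saline was given via the femoral vein. Two minutes later, aconitine nitrate was infused IV at constant rate by peristaltic pump. The aconitine dose at onset of premature beats, sustained tachycardia or fibrillation was determined by […]. n = 3.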

[4] = Antitumor activity against human K562/A02 cells xenografted in nude mouse at 2 mg/kg; assay type: functional
Summary of the method: (§5)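 SCID nude mice received subcutaneous axillary inoculation of log-phase K562/A02 cells at 1 × 10⁷/ml. The cells were maintained in RPMI 1640 with 10% FCS and ADM 1 µg/ml final. When tumors reached a mean diameter of 0.4–0.6 cm, mice were randomized into groups of ten. Drug was given IV three times weekly, alongside adriamycin; vehicle controls were included. Endpoint was tumor weight. Inhibition ratio was calculated relative to the ADM-alone group.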

Rattus norvegicus [5] = assay: Toxicity in Sprague-Dawley rat assessed as ventricular permeature beat by measuring aconitine nitrate level at 2 mg.kg, iv by […]; assay type: organism-based, Cardiac ventricle; details: in vivo
P-gp (ABCB1) [6] = target: T2, P-gp (ABCB1); assay: Inhibition of Pgp-mediated multidrug resistance activity in human MCF7/ADM cells assessed as Rh123 accumulation at 3 umol/L after 30 mins; assay type: cell-based; details: probe Rh123; summary of the method: as §2
[7] = target: T1, ATP-dependent translocase ABCB1; assay: Inhibition of Pgp-mediated multidrug resistance activity in rat RBMEC cells assessed as Rh123 accumulation at 3 umol/L after 90 mins; assay type: cell-based; details: 1.5 h, 3 µM; summary of the method: as §1
[8] = Antitumor activity against human K562/A02 cells xenografted in nude mouse at 8 mg/kg; assay type: functional; summary of the method: as §5
[9] = target: T1, ATP-dependent translocase ABCB1; assay: Inhibition of Pgp-mediated multidrug resistance activity in rat RBMEC cells assessed as Rh123 accumulation at 10 umol/L after 90 mins; assay type: cell-based; details: 1.5 h, 10 µM; summary of the method: as §1
P-gp (ABCB1) [10] = target: T2, P-gp (ABCB1); assay: Inhibition of Pgp-mediated multidrug resistance activity in human MCF7/ADM cells assessed as Rh123 accumulation at 10 umol/L after 30 mins; assay type: cell-based; details: probe Rh123; summary of the method: as §2
Rattus norvegicus [11] = assay: Toxicity in Sprague-Dawley rat assessed as ventricular fibrillation by measuring aconitine nitrate level at 2 mg.kg, iv by […]; assay type: organism-based, Cardiac ventricle; details: in vivo; summary of the method: as §4
Aorta = assay: Toxicity in Sprague-Dawley rat aorta assessed as vascular contractile activity; assay type: tissue-based; details: in vitro
Summary of the method: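 Aortic rings came from SD rats (250–350 g) and were kept at 37 °C under 95% O₂/5% CO₂. Isometric tension was recorded. After 60 min equilibration, rings were contracted with 20 or 80 mM KCl. Drug was then added in increasing concentrations until maximal relaxation. Relaxation was expressed as % of the KCl contraction.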

[12] = Antitumor activity against human K562/A02 cells xenografted in nude mouse assessed as tumor weight at 2 mg/kg; assay type: functional; summary of the method: as §5

T2 sequence (P08183 whole entry): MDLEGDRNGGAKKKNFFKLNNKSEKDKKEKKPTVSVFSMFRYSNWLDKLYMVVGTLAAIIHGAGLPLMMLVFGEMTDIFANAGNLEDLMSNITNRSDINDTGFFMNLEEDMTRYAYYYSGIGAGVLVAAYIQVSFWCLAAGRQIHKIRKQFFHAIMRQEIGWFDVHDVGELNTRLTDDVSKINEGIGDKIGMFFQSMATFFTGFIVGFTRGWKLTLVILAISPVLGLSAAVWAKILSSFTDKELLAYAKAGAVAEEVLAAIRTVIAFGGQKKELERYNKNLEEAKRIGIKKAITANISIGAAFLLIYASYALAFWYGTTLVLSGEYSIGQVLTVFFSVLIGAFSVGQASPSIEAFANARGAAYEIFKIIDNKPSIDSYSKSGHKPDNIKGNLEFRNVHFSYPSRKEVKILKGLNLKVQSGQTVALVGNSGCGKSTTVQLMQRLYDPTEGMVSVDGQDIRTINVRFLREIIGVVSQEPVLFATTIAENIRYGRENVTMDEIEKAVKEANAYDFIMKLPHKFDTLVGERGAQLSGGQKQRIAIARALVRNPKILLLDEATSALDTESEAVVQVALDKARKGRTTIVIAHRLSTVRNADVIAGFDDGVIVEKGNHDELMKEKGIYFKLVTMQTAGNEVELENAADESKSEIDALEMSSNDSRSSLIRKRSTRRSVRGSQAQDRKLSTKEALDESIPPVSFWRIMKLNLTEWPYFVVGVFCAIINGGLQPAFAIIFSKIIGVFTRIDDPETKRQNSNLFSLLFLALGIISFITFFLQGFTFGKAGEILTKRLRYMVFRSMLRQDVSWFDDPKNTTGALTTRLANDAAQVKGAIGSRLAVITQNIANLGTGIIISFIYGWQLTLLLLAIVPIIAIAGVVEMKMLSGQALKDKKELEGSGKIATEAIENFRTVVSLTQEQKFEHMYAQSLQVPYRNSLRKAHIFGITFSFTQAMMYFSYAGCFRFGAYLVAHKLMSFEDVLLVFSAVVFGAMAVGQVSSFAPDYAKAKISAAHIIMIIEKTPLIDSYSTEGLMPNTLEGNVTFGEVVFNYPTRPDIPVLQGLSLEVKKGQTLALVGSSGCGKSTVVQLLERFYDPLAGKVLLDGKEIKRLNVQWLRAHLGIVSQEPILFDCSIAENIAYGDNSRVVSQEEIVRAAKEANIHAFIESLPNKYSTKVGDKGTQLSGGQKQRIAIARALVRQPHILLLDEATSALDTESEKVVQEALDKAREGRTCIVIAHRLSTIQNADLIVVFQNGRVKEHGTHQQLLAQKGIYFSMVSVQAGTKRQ
T1 sequence (P43245 whole entry): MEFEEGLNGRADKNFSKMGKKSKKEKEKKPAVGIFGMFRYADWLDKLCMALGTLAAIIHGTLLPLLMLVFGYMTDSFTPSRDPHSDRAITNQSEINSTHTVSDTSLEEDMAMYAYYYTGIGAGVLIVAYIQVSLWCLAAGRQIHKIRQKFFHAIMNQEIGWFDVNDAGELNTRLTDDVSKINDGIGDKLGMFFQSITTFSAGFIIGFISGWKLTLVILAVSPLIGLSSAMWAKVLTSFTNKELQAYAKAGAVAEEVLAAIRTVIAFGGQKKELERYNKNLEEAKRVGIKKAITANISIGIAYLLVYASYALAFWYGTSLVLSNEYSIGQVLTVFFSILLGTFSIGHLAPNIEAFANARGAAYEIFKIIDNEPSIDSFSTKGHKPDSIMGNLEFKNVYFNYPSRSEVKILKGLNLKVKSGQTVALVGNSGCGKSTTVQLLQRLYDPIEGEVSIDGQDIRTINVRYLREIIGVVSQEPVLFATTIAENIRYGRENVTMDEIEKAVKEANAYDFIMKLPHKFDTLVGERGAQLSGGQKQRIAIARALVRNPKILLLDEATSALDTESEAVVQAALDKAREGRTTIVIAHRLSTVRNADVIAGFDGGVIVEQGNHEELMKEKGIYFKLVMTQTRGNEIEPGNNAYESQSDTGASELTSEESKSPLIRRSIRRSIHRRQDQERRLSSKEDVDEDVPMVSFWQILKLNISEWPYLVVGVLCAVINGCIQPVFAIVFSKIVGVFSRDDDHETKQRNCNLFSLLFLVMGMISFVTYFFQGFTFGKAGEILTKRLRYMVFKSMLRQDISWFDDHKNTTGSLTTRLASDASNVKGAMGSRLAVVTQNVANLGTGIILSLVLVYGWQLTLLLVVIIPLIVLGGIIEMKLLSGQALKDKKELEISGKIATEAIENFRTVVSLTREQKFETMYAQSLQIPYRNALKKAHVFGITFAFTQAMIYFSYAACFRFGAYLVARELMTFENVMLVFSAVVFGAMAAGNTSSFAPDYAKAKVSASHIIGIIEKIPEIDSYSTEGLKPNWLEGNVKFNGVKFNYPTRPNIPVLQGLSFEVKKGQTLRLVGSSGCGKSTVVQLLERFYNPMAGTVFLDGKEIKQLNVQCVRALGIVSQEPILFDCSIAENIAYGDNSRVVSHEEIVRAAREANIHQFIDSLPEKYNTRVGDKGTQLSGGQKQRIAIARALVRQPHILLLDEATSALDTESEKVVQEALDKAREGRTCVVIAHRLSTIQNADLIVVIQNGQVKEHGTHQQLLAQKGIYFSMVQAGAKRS

| SMILES | Activity [1] | inhibition at 0.5 h, 1 µM (P-gp (ABCB1) [2]) [%] | Activity (K562/A02) | Activity (K562) | Activity (Rattus norvegicus [3]) [µg/kg] | inhibition in vivo at 2 mg/kg [4] [%] | Activity (Rattus norvegicus [5]) [µg/kg] | inhibition at 0.5 h, 3 µM (P-gp (ABCB1) [6]) [%] | Activity [7] | inhibition in vivo at 8 mg/kg [8] [%] | Activity [9] | inhibition at 0.5 h, 10 µM (P-gp (ABCB1) [10]) [%] | Activity (Rattus norvegicus [11]) [µg/kg] | Activity (Aorta) | Activity [12] [g] |
| --- | --- | --- | --- | --- | --- | --- | --- | --- | --- | --- | --- | --- | --- | --- | --- |
| CCCCCCCCN/C(=N/C#N)N1CCc2cc(OC)c(OC)cc2C1Cc1ccc(OC)c(OC)c1 (stereo unspecified) | Active | 35.2 | Active | inactive | 26.7 | -62.2 | 22.4 | 60.5 | Active | -59.5 | Active | 69.3 | 31.5 | Not Active |  |
| COc1ccc(CCN(C)CCCC(C#N)(c2ccc(OC)c(OC)c2)C(C)C)cc1OC (stereo unspecified) [VERAPAMIL] |  |  |  | inactive | 44 |  |  |  |  | -66.4 | Active | 98.7 | 55 |  |  |
| COc1cccc2c1C(=O)c1c(O)c3c(c(O)c1C2=O)C[C@@](O)(C(=O)CO)C[C@@H]3O[C@H]1C[C@H](N)[C@H](O)[C@H](C)O1 [DOXORUBICIN] |  |  |  |  |  |  |  |  |  |  |  |  |  |  | 2.17 |
